Measured values: ChEMBL document CHEMBL5154945, “Discovery and Optimization of Pyrrolopyrimidine Derivatives as Selective Disruptors of the Perinucleolar Compartment, a Marker of Tumor Progression toward Metastasis” (J Med Chem, 2022)
Active and inactive are the calls of the source.

How the values were obtained:
PC-3M [1] = assay: Antiproliferative activity against human PC-3M cells expressing PTB/GFP fusion protein assessed as cell growth inhibition at < 100 nM and measured every four hrs for 130 hrs by IncuCyte zoom live cell analysis; assay type: functional, cell-based; settings: DDE = dose-dependent effect
Method in brief: (§1)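 PC3M cells stably expressing GFP-PTB, grown in DMEM with 10% FBS and 1% penicillin/streptomycin, seeded at 1.25×10^4 cells/ml in 384-well plates and left overnight at 37 °C, 5% CO2. Compound added in DMEM to give 11 final concentrations from 10 nM to 20 μM. Brightfield images were taken every 4 h for about 130 h and scored as percent confluence.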

PC-3M [2] = assay: Antiproliferative activity against human PC-3M cells expressing PTB/GFP fusion protein assessed as cell growth inhibition at 0.1 to 10 uM and measured every four hrs for 130 hrs by IncuCyte zoom live cell analysis; assay type: functional, cell-based; settings: dose 0.1-10 µM; method in brief: as §1
PC-3M [3] = assay: Antiproliferative activity against human PC-3M cells expressing PTB/GFP fusion protein assessed as reduction of nucleolar volume at 1 to 30 uM measured after 24 hrs by Nucleolar-id Green Detection based confocal microscopic analysis; assay type: functional, cell-based; settings: dose 1-30 µM, DDE = dose-dependent effect
Method in brief: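 PC-3M cells grown in RPMI 1640 with 10% FBS and penicillin/streptomycin, trypsinized at 70% confluence, and seeded at 2×10^5 cells/mL overnight at 37 °C, 5% CO₂. Medium replaced with compound or 1% DMSO for 24 h. Nucleoli stained with Nucleolar-ID Green and nuclei with Hoechst 33342, then imaged by confocal microscopy. Bright green objects in three images per condition normalized to nuclei count; vehicle set to 100.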

[4] = Cmax in female BALB/c mouse at 5 mg/kg, ip at 30 min by LC-MS/MS analysis; assay type: ADME, organism-based; design: time 30 min, dose 5 mg/kg, route ip; settings: in vivo, 0.5 h
Method in brief: (§2)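 Fed female BALB/c mice, about 6–8 weeks old and 25–30 g, received a single IP dose of 5 or 25 mpk in NMP/PEG400/HP-β-CD aqueous vehicle (0.5 mg/mL for the 5 mpk dose). Three mice per time point were sampled up to 48 h by retro-orbital bleed under isoflurane into K2EDTA. Plasma was spun at 2000 g, 4 °C, frozen at -80 °C, and assayed by LC/MS/MS.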

[5] = Tmax in female BALB/c mouse at 25 mg/kg, ip and measured upto 48 hrs by LC-MS/MS analysis; assay type: ADME, organism-based; settings: in vivo; method in brief: as §2
K562 = assay: Anticancer activity against human K562 cells assessed as cell growth inhibition; assay type: functional, cell-based; settings: dose 1-100 µM, DDE = dose-dependent effect
EKVX = assay: Anticancer activity against human EKVX cells assessed as cell growth inhibition; assay type: functional, cell-based; settings: dose 1-100 µM, DDE = dose-dependent effect
HOP-62 = assay: Anticancer activity against human HOP-62 cells assessed as cell growth inhibition; assay type: functional, cell-based; settings: dose 1-100 µM, DDE = dose-dependent effect
NCI-H226 = assay: Anticancer activity against human NCI-H226 cells assessed as cell growth inhibition; assay type: functional, cell-based; settings: dose 1-100 µM, DDE = dose-dependent effect
NCI-H322M = assay: Anticancer activity against human NCI-H322M cells assessed as cell growth inhibition; assay type: functional, cell-based; settings: dose 1-100 µM, DDE = dose-dependent effect
HT-29 = assay: Anticancer activity against human HT-29 cells assessed as cell growth inhibition; assay type: functional, cell-based; settings: dose 1-100 µM, DDE = dose-dependent effect
U-251 = assay: Anticancer activity against human U-251 cells assessed as cell growth inhibition; assay type: functional, cell-based; settings: dose 1-100 µM, DDE = dose-dependent effect
LOX IMVI = assay: Anticancer activity against human LOX IMVI cells assessed as cell growth inhibition; assay type: functional, cell-based; settings: dose 1-100 µM, DDE = dose-dependent effect
M14 = assay: Anticancer activity against human M14 cells assessed as cell growth inhibition; assay type: functional, cell-based; settings: dose 1-100 µM, DDE = dose-dependent effect
SK-MEL-28 = assay: Anticancer activity against human SK-MEL-28 cells assessed as cell growth inhibition; assay type: functional, cell-based; settings: dose 1-100 µM, DDE = dose-dependent effect
SK-MEL-5 = assay: Anticancer activity against human SK-MEL-5 cells assessed as cell growth inhibition; assay type: functional, cell-based; settings: dose 1-100 µM, DDE = dose-dependent effect
OVCAR-4 = assay: Anticancer activity against human OVCAR-4 cells assessed as cell growth inhibition; assay type: functional, cell-based; settings: dose 1-100 µM, DDE = dose-dependent effect
OVCAR-5 = assay: Anticancer activity against human OVCAR-5 cells assessed as cell growth inhibition; assay type: functional, cell-based; settings: dose 1-100 µM, DDE = dose-dependent effect
NCI/ADR-RES = assay: Anticancer activity against human NCI/ADR-RES cells assessed as cell growth inhibition; assay type: functional, cell-based; settings: dose 1-100 µM, DDE = dose-dependent effect
786-0 = assay: Anticancer activity against human 786-0 cells assessed as cell growth inhibition; assay type: functional, cell-based; settings: dose 1-100 µM, DDE = dose-dependent effect
CAKI-1 = assay: Anticancer activity against human CAKI-1 cells assessed as cell growth inhibition; assay type: functional, cell-based; settings: dose 1-100 µM, DDE = dose-dependent effect
PC-3 = assay: Anticancer activity against human PC-3 cells assessed as cell growth inhibition; assay type: functional, cell-based; settings: dose 1-100 µM, DDE = dose-dependent effect
MCF7 = assay: Anticancer activity against human MCF7 cells assessed as cell growth inhibition; assay type: functional, cell-based; settings: dose 1-100 µM, DDE = dose-dependent effect
[6] = target: 5-hydroxytryptamine receptor 3A (Homo sapiens) (UniProt P46098); assay: Binding affinity to 5-HT3 receptor (unknown origin) at 10000 nM by radioligand displacement assay relative to control
[7] = target: 5-hydroxytryptamine receptor 7 (Homo sapiens) (UniProt P34969); assay: Binding affinity to 5-HT7 receptor (unknown origin) at 10000 nM by radioligand displacement assay relative to control
[8] = target: Beta-2 adrenergic receptor (Homo sapiens) (UniProt P07550); assay: Binding affinity to beta2 receptor (unknown origin) at 10000 nM by radioligand displacement assay relative to control
[9] = target: Beta-3 adrenergic receptor (Homo sapiens) (UniProt P13945); assay: Binding affinity to beta3 receptor (unknown origin) at 10000 nM by radioligand displacement assay relative to control
[10] = target: D(1A) dopamine receptor (Homo sapiens) (UniProt P21728); assay: Binding affinity to D1 receptor (unknown origin) at 10000 nM by radioligand displacement assay relative to control
[11] = target: D(2) dopamine receptor (Homo sapiens) (UniProt P14416); assay: Binding affinity to D2 receptor (unknown origin) at 10000 nM by radioligand displacement assay relative to control
[12] = target: D(4) dopamine receptor (Homo sapiens) (UniProt P21917); assay: Binding affinity to D4 receptor (unknown origin) at 10000 nM by radioligand displacement assay relative to control
[13] = target: Histamine H2 receptor (Homo sapiens) (UniProt P25021); assay: Binding affinity to H2 receptor (unknown origin) at 10000 nM by radioligand displacement assay relative to control
[14] = target: Kappa-type opioid receptor (Homo sapiens) (UniProt P41145); assay: Binding affinity to KOR receptor (unknown origin) at 10000 nM by radioligand displacement assay relative to control
[15] = target: Muscarinic acetylcholine receptor M4 (Homo sapiens) (UniProt P08173); assay: Binding affinity to M4 receptor (unknown origin) at 10000 nM by radioligand displacement assay relative to control
[16] = target: Sigma intracellular receptor 2 (Homo sapiens, UniProt Q5BJF2); assay: Binding affinity to sigma2 receptor (unknown origin) by radioligand displacement assay
[17] = mouse, in vivo, ip, 50 mg/kg, 0.5 h

Sequence of Beta-3 adrenergic receptor (Homo sapiens) (P13945 whole entry, looked up): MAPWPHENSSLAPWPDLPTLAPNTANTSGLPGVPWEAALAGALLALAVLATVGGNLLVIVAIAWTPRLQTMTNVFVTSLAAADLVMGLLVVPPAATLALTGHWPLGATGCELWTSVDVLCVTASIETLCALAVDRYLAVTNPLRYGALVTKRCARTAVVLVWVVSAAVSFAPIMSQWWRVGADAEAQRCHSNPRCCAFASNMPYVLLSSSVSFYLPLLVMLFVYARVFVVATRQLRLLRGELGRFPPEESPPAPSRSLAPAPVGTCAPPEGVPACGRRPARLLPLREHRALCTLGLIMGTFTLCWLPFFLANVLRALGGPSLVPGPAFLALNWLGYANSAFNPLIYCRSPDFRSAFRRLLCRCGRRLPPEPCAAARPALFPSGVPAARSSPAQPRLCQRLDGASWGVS
Sequence of D(1A) dopamine receptor (Homo sapiens) (P21728 whole entry): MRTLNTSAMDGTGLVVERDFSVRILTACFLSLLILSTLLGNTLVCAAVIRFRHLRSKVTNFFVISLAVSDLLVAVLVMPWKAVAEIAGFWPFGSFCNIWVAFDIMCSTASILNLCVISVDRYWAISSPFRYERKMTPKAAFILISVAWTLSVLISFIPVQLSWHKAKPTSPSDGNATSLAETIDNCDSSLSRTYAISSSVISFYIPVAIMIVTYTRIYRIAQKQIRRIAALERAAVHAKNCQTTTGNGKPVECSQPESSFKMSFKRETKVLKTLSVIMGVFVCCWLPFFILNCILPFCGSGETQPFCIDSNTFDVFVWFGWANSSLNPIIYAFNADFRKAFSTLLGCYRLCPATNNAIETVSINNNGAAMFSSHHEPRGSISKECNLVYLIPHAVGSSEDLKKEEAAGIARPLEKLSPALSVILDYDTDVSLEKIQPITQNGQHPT
Sequence of D(4) dopamine receptor (Homo sapiens) (P21917 whole entry): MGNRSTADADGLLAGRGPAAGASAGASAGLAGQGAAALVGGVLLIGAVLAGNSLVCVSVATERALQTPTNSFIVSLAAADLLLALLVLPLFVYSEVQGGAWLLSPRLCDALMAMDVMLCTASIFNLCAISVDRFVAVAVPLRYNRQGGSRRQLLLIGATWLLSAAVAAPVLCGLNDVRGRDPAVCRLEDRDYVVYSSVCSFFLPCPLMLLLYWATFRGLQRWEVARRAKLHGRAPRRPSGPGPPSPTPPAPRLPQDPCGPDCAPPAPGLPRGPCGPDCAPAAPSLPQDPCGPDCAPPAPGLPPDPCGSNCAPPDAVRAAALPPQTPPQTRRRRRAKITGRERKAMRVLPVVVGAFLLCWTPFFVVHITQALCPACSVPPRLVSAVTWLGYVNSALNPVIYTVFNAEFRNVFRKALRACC
Sequence of 5-hydroxytryptamine receptor 7 (Homo sapiens) (P34969 whole entry): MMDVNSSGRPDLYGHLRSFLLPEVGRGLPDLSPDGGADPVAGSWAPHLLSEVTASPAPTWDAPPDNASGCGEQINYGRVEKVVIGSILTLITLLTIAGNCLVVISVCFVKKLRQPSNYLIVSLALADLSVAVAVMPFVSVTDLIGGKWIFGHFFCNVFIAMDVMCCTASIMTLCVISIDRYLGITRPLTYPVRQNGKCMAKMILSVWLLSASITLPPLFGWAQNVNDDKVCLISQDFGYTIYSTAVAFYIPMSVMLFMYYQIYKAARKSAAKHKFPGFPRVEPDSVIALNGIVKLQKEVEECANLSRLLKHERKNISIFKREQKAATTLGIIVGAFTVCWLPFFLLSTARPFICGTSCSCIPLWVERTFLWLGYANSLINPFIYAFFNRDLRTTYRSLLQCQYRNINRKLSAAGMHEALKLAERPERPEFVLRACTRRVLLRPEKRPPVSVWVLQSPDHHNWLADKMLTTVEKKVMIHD
Sequence of Kappa-type opioid receptor (Homo sapiens) (P41145 whole entry): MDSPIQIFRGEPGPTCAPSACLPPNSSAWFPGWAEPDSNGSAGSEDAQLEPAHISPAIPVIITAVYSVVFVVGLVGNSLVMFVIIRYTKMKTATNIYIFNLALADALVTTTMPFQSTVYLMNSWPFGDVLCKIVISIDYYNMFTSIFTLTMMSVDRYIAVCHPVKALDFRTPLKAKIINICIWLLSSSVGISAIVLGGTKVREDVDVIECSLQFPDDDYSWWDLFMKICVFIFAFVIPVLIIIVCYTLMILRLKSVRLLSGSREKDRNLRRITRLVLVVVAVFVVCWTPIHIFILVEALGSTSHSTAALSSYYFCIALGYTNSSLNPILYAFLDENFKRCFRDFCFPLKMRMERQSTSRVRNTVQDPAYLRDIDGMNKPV
Sequence of Muscarinic acetylcholine receptor M4 (Homo sapiens) (P08173 whole entry): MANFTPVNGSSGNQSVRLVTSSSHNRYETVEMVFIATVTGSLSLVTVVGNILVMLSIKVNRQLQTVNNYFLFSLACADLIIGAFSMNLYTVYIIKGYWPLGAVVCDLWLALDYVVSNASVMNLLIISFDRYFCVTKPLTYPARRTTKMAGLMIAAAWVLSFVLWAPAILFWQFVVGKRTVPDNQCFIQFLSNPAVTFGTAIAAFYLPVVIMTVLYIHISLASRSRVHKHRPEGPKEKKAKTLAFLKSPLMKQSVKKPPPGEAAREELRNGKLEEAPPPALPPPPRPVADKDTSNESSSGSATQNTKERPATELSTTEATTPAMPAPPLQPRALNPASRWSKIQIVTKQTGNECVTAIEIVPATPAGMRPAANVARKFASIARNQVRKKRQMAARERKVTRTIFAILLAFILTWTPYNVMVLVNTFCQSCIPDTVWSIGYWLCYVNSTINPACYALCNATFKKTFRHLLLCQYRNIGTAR
Sequence of Histamine H2 receptor (Homo sapiens) (P25021 whole entry): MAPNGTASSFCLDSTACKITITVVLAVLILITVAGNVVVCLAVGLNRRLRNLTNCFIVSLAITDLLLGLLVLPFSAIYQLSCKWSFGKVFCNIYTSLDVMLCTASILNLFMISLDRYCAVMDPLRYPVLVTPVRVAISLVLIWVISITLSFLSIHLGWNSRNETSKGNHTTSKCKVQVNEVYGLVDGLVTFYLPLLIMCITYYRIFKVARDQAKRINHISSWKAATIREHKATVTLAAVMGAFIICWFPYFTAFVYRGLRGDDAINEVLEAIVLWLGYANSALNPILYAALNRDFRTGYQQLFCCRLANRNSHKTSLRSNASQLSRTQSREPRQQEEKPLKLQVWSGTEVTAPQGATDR
Sequence of D(2) dopamine receptor (Homo sapiens) (P14416 whole entry): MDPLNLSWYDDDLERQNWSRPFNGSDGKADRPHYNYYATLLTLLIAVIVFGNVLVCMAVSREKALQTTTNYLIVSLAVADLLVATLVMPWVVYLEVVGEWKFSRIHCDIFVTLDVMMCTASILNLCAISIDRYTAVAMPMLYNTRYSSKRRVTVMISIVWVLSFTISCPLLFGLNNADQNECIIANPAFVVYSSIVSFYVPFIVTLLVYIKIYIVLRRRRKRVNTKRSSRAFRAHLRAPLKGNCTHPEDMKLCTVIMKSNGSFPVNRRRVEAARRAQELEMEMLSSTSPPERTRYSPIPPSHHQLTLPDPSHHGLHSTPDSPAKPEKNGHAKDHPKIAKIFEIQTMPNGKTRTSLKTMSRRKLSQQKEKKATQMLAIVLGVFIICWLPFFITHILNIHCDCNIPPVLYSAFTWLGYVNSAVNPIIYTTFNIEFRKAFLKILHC
Sequence of 5-hydroxytryptamine receptor 3A (Homo sapiens) (P46098 whole entry): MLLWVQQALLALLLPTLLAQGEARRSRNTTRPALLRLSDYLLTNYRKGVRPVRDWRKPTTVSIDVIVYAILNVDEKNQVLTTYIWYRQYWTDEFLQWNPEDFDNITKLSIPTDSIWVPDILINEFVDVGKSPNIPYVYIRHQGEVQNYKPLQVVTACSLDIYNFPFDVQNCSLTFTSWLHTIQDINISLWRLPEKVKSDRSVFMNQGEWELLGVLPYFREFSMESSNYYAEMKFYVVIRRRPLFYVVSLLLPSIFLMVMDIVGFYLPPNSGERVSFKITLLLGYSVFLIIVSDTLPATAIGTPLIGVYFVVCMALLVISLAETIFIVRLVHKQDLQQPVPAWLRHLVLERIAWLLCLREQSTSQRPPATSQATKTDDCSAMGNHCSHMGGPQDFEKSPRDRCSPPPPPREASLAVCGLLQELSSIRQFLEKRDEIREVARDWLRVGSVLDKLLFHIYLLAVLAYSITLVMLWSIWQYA
Sequence of Beta-2 adrenergic receptor (Homo sapiens) (P07550 whole entry, looked up): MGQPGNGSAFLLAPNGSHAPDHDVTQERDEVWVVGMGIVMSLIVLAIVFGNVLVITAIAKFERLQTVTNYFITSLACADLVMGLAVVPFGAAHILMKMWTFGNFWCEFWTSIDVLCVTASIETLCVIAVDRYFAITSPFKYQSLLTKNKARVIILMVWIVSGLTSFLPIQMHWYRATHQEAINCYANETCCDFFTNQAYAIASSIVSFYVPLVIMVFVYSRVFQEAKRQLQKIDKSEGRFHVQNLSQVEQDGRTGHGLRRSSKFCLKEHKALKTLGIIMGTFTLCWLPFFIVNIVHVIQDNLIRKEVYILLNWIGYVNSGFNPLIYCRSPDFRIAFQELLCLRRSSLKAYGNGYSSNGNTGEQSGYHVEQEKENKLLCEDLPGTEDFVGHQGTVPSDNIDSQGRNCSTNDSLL
Sequence of Sigma intracellular receptor 2 (Q5BJF2 whole entry): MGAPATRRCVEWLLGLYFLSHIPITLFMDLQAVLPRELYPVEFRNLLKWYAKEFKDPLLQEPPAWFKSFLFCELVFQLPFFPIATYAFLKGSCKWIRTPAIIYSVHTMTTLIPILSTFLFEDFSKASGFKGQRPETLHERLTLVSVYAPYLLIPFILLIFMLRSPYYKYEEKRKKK

N=c1c2c(-c3ccccc3)c(-c3ccccc3)n(Cc3ccccc3)c2ncn1[C@H]1CC[C@H](O)CC1 [ML-246]
20.3 µM: Cmax [17]
0.91 µM: Cmax [4]
active: Activity (PC-3M [1]) Dde | Activity (PC-3M [2]) | Activity (PC-3M [3]) Dde | Activity (K562) Dde | Activity (EKVX) Dde | Activity (HOP-62) Dde | Activity (NCI-H226) Dde | Activity (NCI-H322M) Dde | Activity (HT-29) Dde | Activity (U-251) Dde | Activity (LOX IMVI) Dde | Activity (M14) Dde | Activity (SK-MEL-28) Dde | Activity (SK-MEL-5) Dde | Activity (OVCAR-4) Dde | Activity (OVCAR-5) Dde | Activity (NCI/ADR-RES) Dde | Activity (786-0) Dde | Activity (CAKI-1) Dde | Activity (PC-3) Dde | Activity (MCF7) Dde
244 nM: Ki [16]
30 min: Tmax [5]
< 50%: Activity [6] | Activity [7] | Activity [8] | Activity [9] | Activity [10] | Activity [11] | Activity [12] | Activity [13] | Activity [14] | Activity [15]
